Measurements published in ChEMBL document CHEMBL1150392, “Synthesis and activity on rat aorta rings and rat pancreatic beta-cells of ring-opened analogues of benzopyran-type potassium channel activators” (Bioorg Med Chem, 2008).

What was measured:
[1] = species: Rattus norvegicus; assay: Activation of ATP-sensitive potassium channel in Wistar rat pancreatic beta islets assessed as glucose-induced residual insulin secretion at 10 uM relative to control
[2] = species: Rattus norvegicus; assay: Activation of ATP-sensitive potassium channel in potassium-depolarized Wistar rat aortic rings assessed as myorelaxant activity against KCl-induced contraction; type: tissue-based; conditions: Aorta
How it was run: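 Aorta rings were taken from fed Wistar rats (180–220 g) and contracted with KCl 30 mM. Dose–response curves were run against the plateau phase.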

[3] = species: Rattus norvegicus; assay: Activation of ATP-sensitive potassium channel in Wistar rat pancreatic beta islets assessed as glucose-induced residual insulin secretion at 50 uM relative to control
[4] = system: Aorta; assay: Ratio of IC50 for inhibition of glucose-induced insulin secretion in Wistar rat pancreatic beta islets to ED50 for myorelaxant activity in Wistar rat aortic rings; type: functional
[5] = Activation of ATP-sensitive potassium channel in Wistar rat pancreatic beta islets assessed as inhibition of glucose-induced insulin secretion

| Compound | Activity [1] [%] | ED50 [2] [µM] | Activity [3] [%] | Ratio [4] | IC50 [5] [µM] |
| --- | --- | --- | --- | --- | --- |
| CC(N/C(=N\C#N)Nc1ccncc1)C(C)(C)C (configuration not stated) | 96 | 0.35 | – | – | – |
| COc1ccccc1CNC(=O)NS(=O)(=O)c1ccc(Cl)cc1 | – | > 30 | 113 | – | – |
| COc1ccccc1CNC(=O)c1ccc([N+](=O)[O-])cc1 | – | > 30 | 86.6 | – | – |
| COc1ccccc1CNC(=O)c1cccs1 | – | > 30 | 83.3 | – | – |
| CC1(C)Oc2ccc(C#N)cc2C(N2CCCC2=O)C1O (configuration not stated) [CROMAKALIM] | 94.7 | 0.13 | 77.2 | >769 | – |
| CC1=Nc2ccc(Cl)cc2S(=O)(=O)N1 [DIAZOXIDE] | 71.7 | 23.8 | 27.9 | 1 | 19.7 |
